In the RNAGym collection of RNA variant scans (doi:10.1126/science.aae0568):
Fewer inactive variants are shown than the library holds.

B1: tRNA (parent)
chain: GUUCCGUUGGCGUAAUGGUAACGCGUCUCCCUCCUAAGGAGAAGACUGCGGGUUCGAGUCCCGUACGGAACG

Variants of: B1
Test: yeast fitness relative to wild type (ratio to wild type); higher = fitter; tRNA-Arg(CCU), competitive growth, 37 C, YPD
How it was run: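 The tRNA-Arg(CCU) gene variants were made by chemical synthesis with a 3% per-site mutation rate at 69 sites and inserted at the native genomic locus of Saccharomyces cerevisiae. After pooling, the strains were competed in YPD at 37°C for 24 hours in six parallel replicates. Gene amplicons from the start population and each end population were read by 100-nucleotide paired-end sequencing, and Darwinian fitness relative to wild type was taken from genotype frequency changes. Genotypes needed ≥ 100 starting reads, and estimates < 0.5 were set to 0.5.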

Row | Variant | yeast fitness
1 | A14G A45U A69C | 0.748
2 | A14G A43U G50U G68C | ≤ 0.5
3 | A14C G23C A36U A70U | ≤ 0.5
4 | A14G C29G C62U | 0.573
5 | A14C U35C A65G | 0.525
6 | A14G A20C C66U | 0.665
7 | A14G C29G C31U C55U A69C | ≤ 0.5
8 | A14C G39C | 0.575
9 | A14C G67U | 0.678
10 | A14G C60A | 0.523
11 | A14G C60G | 0.507
12 | A14G A40C | 1
13 | A14G A40G | 0.856
14 | A14G A40U | 0.904
15 | A14G C31G A45G G56U | ≤ 0.5
16 | A14G A21U G41C | ≤ 0.5
17 | A14G C27A | 0.916
18 | A14G C27U | 0.974
19 | A14C U26A C34U G50U C55G | ≤ 0.5
20 | A14G C22G C33U G58A C60A | 0.51
21 | A14C U32G | 0.752

Row | Variant | yeast fitness
22 | A14G C34A A69C | 0.605
23 | A14C G25C U47A C49U G63C | 0.561
24 | A14G C34G | 0.608
25 | A14C G56A | 0.762
26 | A14G A69C | 0.729
27 | A14G A20C C31U C46G | ≤ 0.5
28 | A14G C34A C49U G51C C61U | ≤ 0.5
29 | A14G C34G C61A | ≤ 0.5
30 | A14G C61A A69C | ≤ 0.5
31 | A14G A42U C55U U59C G63A A65C | ≤ 0.5
32 | A14G C22U C49A | ≤ 0.5
33 | A14G C46G | 0.989
34 | A14G A37G C55G | ≤ 0.5
35 | A14G A15G | 0.917
36 | A14G A15C | 0.733
37 | A14C U26C A36G | ≤ 0.5
38 | A14G C22A C29G C30G G48U | 0.618
39 | A14G A40C C60U C62G | ≤ 0.5
40 | A14G C30U A42G A57U | ≤ 0.5
41 | A14C G56A A69C | 0.578
42 | A14G A21U G68C | ≤ 0.5

Row | Variant | yeast fitness
43 | A14C U19G U32A | ≤ 0.5
44 | A14G A15C G17A A69C A70G | 0.562
45 | A14G C24U A36C A43U A69U | ≤ 0.5
46 | A14C U47C A70U | 0.614
47 | A14G A21G A70U | 0.684
48 | A14G A36C A69C | ≤ 0.5
49 | A14G A36G | 0.8
50 | A14C G25C C62U | ≤ 0.5
51 | A14C U28G C55G G68C | ≤ 0.5
52 | A14C G63A | 0.803
53 | A14C G63C | 0.535
54 | A14G C22U C34U C55A | 0.583
55 | A14G C66G | 0.761
56 | A14C G25C C27G C34U U35A G38A U59A | ≤ 0.5
57 | A14C U26A C34U C55G G68A | ≤ 0.5
58 | A14G C30A C34A A43C C62U G63A | ≤ 0.5
59 | A14G A21C C34A U47C | ≤ 0.5
60 | A14C U16A G41C G63C A65U | 0.586
61 | A14C G52C C55G | 0.546
62 | A14C G51A A69U A70G | ≤ 0.5
63 | A14G A20C C22G C29U A69U | ≤ 0.5

Row | Variant | yeast fitness
64 | A14G C24U G67C | 0.54
65 | A14G A20G | 0.883
66 | A14G A20U | 0.942
67 | A14G A20C | 0.813
68 | A14G A42C G50C C66U | ≤ 0.5
69 | A14C G25A C33G A36U A45G G52C A70C | 0.556
70 | A14C U26G C29A A42C | ≤ 0.5
71 | A14G A37U C61A | ≤ 0.5
72 | A14G C24U | 0.784
73 | A14G C22G C29G G41C | ≤ 0.5
74 | A14C G50A G63C | 0.522
75 | A14G C24G G25C C27A A40C G51A | ≤ 0.5
76 | A14G A45U | 0.746
77 | A14G A45G | 0.919
78 | A14G C31G A37U A65U | 0.529
79 | A14G A40G A43U G50C A69U | ≤ 0.5
80 | A14G A20G U47A G58C | ≤ 0.5
81 | A14G A65G A70U | 0.566
82 | A14C U16A C24U U53C C60G | ≤ 0.5
83 | A14C U16C C55U A70G | ≤ 0.5
84 | A14G A65G | 0.887
